From ChEMBL document CHEMBL4725312, “Pre-clinical evidences of the antileishmanial effects of diselenides and selenocyanates” (Bioorg Med Chem Lett, 2020)
Active and inactive are the calls of the source. The rule behind the calls is not given here.

Tests used:
Leishmania infantum [1] = experiment: Antileishmanial activity against axenic amastigote state of Leishmania infantum incubated for 24 hrs; assay type: functional, organism-based
THP-1 = experiment: Cytotoxicity against human THP-1 cells assessed as reduction in cell viability incubated for 24 hrs; assay type: cell-based; details: THP-1, 24 h
[2] = Ratio of IC50 for human THP1 cells to IC50 for axenic amastigote state of Leishmania infantum
Summary of the method: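 Selectivity index was calculated as the THP-1 cytotoxicity IC50 (24 h exposure) divided by the IC50 against L. infantum amastigotes.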

Leishmania infantum [3] = experiment: Antileishmanial activity against axenic amastigote state of Leishmania infantum infected in human THP-1 cells at 3 uM incubated for 48 hrs; assay type: functional, organism-based
Summary of the method: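 THP-1 cells infected with L. infantum amastigotes were exposed to compounds at 3 μM for 48 h. Infection rate was the read-out, with autofluorescence correction applied, and results were reported as means.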

[4] = Inhibition of trypanothione reductase (unknown origin)
Summary of the method: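 Trypanothione reductase inhibition was expressed as IC50, with mepacrine run alongside as the positive-control TryR inhibitor.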

[5] = Ratio of IC50 for mepacrine to IC50 for test compound for inhibition of trypanothione reductase (unknown origin)
Summary of the method: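 Trypanothione reductase inhibition assay, with mepacrine run alongside as the positive-control TryR inhibitor. The value is mepacrine IC50 divided by test-compound IC50 in the same assay.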

Structure (SMILES)	IC50 (Leishmania infantum [1]) [µM]	IC50 (THP-1) [µM]	Ratio IC50 [2]	Activity (Leishmania infantum [3])	IC50 [4] [µM]	Ratio IC50 [5]
N#C[Se]c1ccc(NC(=O)c2ccccc2-c2ccccc2C(=O)O)cc1	10.7	> 25	>2.34	–	–	–
O=C(NC(=[Se])Nc1ccc([Se][Se]c2ccc(NC(=[Se])NC(=O)c3ccno3)cc2)cc1)c1ccno1	0.35	1.07	3.1	–	–	–
O=C(NC(=[Se])Nc1ccc([Se][Se]c2ccc(NC(=[Se])NC(=O)c3ccc([N+](=O)[O-])cc3)cc2)cc1)c1ccc([N+](=O)[O-])cc1	2.27	> 25	>11.01	–	–	–
N#C[Se]c1ccc(NC(=O)c2ccccc2C(=O)O)cc1	> 25	> 25	–	–	–	–
O=C(NC(=[Se])Nc1ccc([Se][Se]c2ccc(NC(=[Se])NC(=O)c3cc4ccccc4s3)cc2)cc1)c1cc2ccccc2s1	14.6	> 25	>1.71	–	–	–
O=C(NC(=[Se])Nc1ccc([Se][Se]c2ccc(NC(=[Se])NC(=O)c3ccccc3)cc2)cc1)c1ccccc1	> 25	> 25	–	–	–	–
O=C(NC(=[Se])Nc1ccc([Se][Se]c2ccc(NC(=[Se])NC(=O)c3cc4ccccc4nc3-c3ccccc3)cc2)cc1)c1cc2ccccc2nc1-c1ccccc1	6.18	8.5	1.34	–	–	–
N#C[Se]c1ccc(NC(=O)c2nccnc2C(=O)O)cc1	> 25	> 25	–	–	–	–
O=C(O)/C=C\C(=O)Nc1ccc([Se][Se]c2ccc(NC(=O)/C=C\C(=O)O)cc2)cc1	> 25	> 25	–	–	–	–
O=C(NC(=[Se])Nc1ccc([Se][Se]c2ccc(NC(=[Se])NC(=O)c3ccc(Cl)cc3)cc2)cc1)c1ccc(Cl)cc1	> 25	> 25	–	–	–	–
O=C(O)c1ccccc1C(=O)Nc1ccc([Se][Se]c2ccc(NC(=O)c3ccccc3C(=O)O)cc2)cc1	4.57	> 25	>5.47	–	–	–
N#C[Se]c1ccc(NC(=O)C2C3C=CC(O3)C2C(=O)O)cc1 (centres undefined)	3.22	21.5	7.76	inactive	0.54	30
CCCCCCCCCCCCCCCCOP(=O)([O-])OCC[N+](C)(C)C [MILTEFOSINE]	–	–	6.51	–	–	–
O=C(O)CCC(=O)Nc1ccc([Se][Se]c2ccc(NC(=O)CCC(=O)O)cc2)cc1	7.9	> 25	>3.16	–	–	–
O=C(NC(=[Se])Nc1ccc([Se][Se]c2ccc(NC(=[Se])NC(=O)c3sccc3Cl)cc2)cc1)c1sccc1Cl	5.57	> 25	>4.48	–	–	–
COc1cc(OC)cc(C(=O)NC(=[Se])Nc2ccc([Se][Se]c3ccc(NC(=[Se])NC(=O)c4cc(OC)cc(OC)c4)cc3)cc2)c1	9.22	> 25	>2.77	–	–	–
O=C1COCC(=O)N1c1ccc([Se][Se]c2ccc(N3C(=O)COCC3=O)cc2)cc1	10.4	8.53	0.82	–	–	–

Structure (SMILES)	IC50 (Leishmania infantum [1]) [µM]	IC50 (THP-1) [µM]	Ratio IC50 [2]	Activity (Leishmania infantum [3])	IC50 [4] [µM]	Ratio IC50 [5]
N#C[Se]c1ccc(NC(=O)CCC(=O)O)cc1	11.3	> 25	>2.2	–	–	–
CSc1ccc(C(=O)NC(=[Se])Nc2ccc([Se][Se]c3ccc(NC(=[Se])NC(=O)c4ccc(SC)cc4)cc3)cc2)cc1	13.5	> 25	>1.85	–	–	–
O=C(NC(=[Se])Nc1ccc([Se][Se]c2ccc(NC(=[Se])NC(=O)c3ccco3)cc2)cc1)c1ccco1	0.67	7.44	11.19	Active	9.22	–
O=C1c2ccccc2C(=O)N1c1ccc([Se][Se]c2ccc(N3C(=O)c4ccccc4C3=O)cc2)cc1	2.07	23	11.08	Active	21.8	–
O=C(O)C1CCCCC1C(=O)Nc1ccc([Se][Se]c2ccc(NC(=O)C3CCCCC3C(=O)O)cc2)cc1 (centres undefined)	2.03	> 25	>12.31	Active	18.5	–
Cc1ccc(C(=O)NC(=[Se])Nc2ccc([Se][Se]c3ccc(NC(=[Se])NC(=O)c4ccc(C)cc4)cc3)cc2)cc1	15	> 25	>1.66	–	–	–
O=C(NC(=[Se])Nc1ccc([Se][Se]c2ccc(NC(=[Se])NC(=O)c3cnc4ccccc4c3)cc2)cc1)c1cnc2ccccc2c1	3.08	12.8	4.15	–	–	–
N#C[Se]c1ccc(NC(=O)COCC(=O)O)cc1	> 25	> 25	–	–	–	–
O=C(O)COCC(=O)Nc1ccc([Se][Se]c2ccc(NC(=O)COCC(=O)O)cc2)cc1	12.1	> 25	>2.06	–	–	–
N#C[Se]c1ccc(NC(=O)/C=C\C(=O)O)cc1	> 25	> 25	–	–	–	–
N#C[Se]c1ccc(NC(=O)C2CCCCC2C(=O)O)cc1 (centres undefined)	10.6	> 25	>2.35	–	–	–
CCN(CC)CCCC(C)Nc1c2ccc(Cl)cc2nc2ccc(OC)cc12 (centres undefined) [QUINACRINE]	–	–	–	–	17	–
O=C(NC(=[Se])Nc1ccc([Se][Se]c2ccc(NC(=[Se])NC(=O)c3ccc4c(c3)OCO4)cc2)cc1)c1ccc2c(c1)OCO2	9.98	13.5	1.35	–	–	–
O=C(NC(=[Se])Nc1ccc([Se][Se]c2ccc(NC(=[Se])NC(=O)c3cccs3)cc2)cc1)c1cccs1	4.55	22.2	4.87	–	–	–
O=C1C=CC(=O)N1c1ccc([Se][Se]c2ccc(N3C(=O)C=CC3=O)cc2)cc1	1.54	15.2	9.91	Active	0.23	30
O=C(O)C1C2C=CC(O2)C1C(=O)Nc1ccc([Se][Se]c2ccc(NC(=O)C3C4C=CC(O4)C3C(=O)O)cc2)cc1 (centres undefined)	1.31	> 25	>19.13	Active	25	–
CCCCCCCCCCCCCCCCCCOCC(COP(=O)([O-])OCC[N+](C)(C)C)OC (centres undefined) [EDELFOSINE]	–	–	6.01	Active	–	–
